The subject of assay [1] is K-562. The assay can be described thus: MTT anti-proliferative assay. The class given is cell-based, human. The conditions noted are these: read-out: IC50 ± SD, K-562.
Assay [2] concerns KG-1a. Kind of assay: MTT anti-proliferative assay. The conditions noted are these: read-out: IC50 ± SD, KG-1a. Type of assay: cell-based, human. For orientation: Tetrazolium assays rely on reduction of a dye to a coloured formazan, in cell work by metabolically active cells.
Assay [3] deals with Jurkat. The assay can be described thus: MTT anti-proliferative assay. The class given is cell-based, human. The conditions noted are these: read-out: IC50 ± SD, Jurkat.
Assay [4] has as its target EGFR (Homo sapiens, UniProt P00533). The assay can be described thus: EGFR kinase assay. The class given is biochemical.
The target of assay [5] is c-Src (Homo sapiens, UniProt P12931). Kind of assay: Src kinase assay. The class given is biochemical.
Assay [6] has as its system IL-6. Kind of assay: IL-6 ELISA in K-562 cells. The conditions noted are these: Homo sapiens, K562, 24 h, read-out: IL-6 protein levels (% of control). Type of assay: cell-based, human. In short, it runs like this:
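K-562 cells exposed 24 h to vehicle (DMSO), test compound at 10 μM or dexamethasone (positive control). IL-6 secreted into cell-free supernatant quantified by human IL-6 ELISA kit. Expressed as % of vehicle control, mean ± SD of three independent experiments, each in triplicate. Time course: in 12-well plates, medium changed when compound (10 μM) added, and media sampled at 0, 1, 4, 8, 12, 24, 48 h.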

Assay [7] relates to STAT3. Kind of assay: STAT3 activation assay. The class given is cell-based, human. The conditions noted are these: K-562 cells, 10 μM, 24 h, nuclear extracts. Summed up: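 K562 cells seeded overnight in 10 cm plates, then given vehicle, test compound (10 μM) or WP1066 (positive control) for 24 h. Nuclear fractions extracted by kit. STAT3 activation measured in nuclear extracts by TransAM STAT3 ELISA per manufacturer. Mean ± SD of three independent experiments, each in triplicate.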

In assay [8] the test system is RPMI-8226 cell line. Kind of assay: NCI in vitro one dose anticancer assay. The class given is cell-based. The conditions noted are these: Homo sapiens, RPMI-8226, 48 h, read-out: % growth inhibition. Summed up:
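NCI protocol. Test compound added once at 10−5 M to ~60 human tumour lines from nine subpanels. Incubated 48 h at 37 °C, 5% CO2, 95% air, 100% relative humidity. Endpoint by sulforhodamine B protein staining with spectrophotometric absorbance. Growth of treated cells reported as percent of untreated cells.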

The mark [9] stands for this setting: read-out: EGFR (IC50 μM), PGT substrate, ATP 50 μM.
The mark [10] stands for this setting: read-out: Src (IC50 μM), PGT substrate, ATP 50 μM.

Where two headings read alike, the source gives them in different places. Where only a bound is given, the exact number is not on record here.

Chain of c-Src (P12931 whole entry): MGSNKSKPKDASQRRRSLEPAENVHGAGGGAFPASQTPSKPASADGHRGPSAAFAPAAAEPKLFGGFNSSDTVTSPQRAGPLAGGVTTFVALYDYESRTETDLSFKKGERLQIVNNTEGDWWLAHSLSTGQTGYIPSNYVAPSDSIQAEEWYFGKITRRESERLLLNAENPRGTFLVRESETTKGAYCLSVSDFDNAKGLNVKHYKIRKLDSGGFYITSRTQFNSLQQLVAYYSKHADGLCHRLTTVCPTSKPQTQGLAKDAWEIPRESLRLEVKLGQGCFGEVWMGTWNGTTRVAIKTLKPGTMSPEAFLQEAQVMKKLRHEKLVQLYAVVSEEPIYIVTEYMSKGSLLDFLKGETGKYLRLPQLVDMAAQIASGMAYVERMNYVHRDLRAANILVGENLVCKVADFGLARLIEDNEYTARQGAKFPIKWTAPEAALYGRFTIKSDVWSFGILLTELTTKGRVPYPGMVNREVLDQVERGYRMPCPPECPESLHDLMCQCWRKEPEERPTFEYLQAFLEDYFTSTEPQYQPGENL
Chain of EGFR (P00533 25-1210): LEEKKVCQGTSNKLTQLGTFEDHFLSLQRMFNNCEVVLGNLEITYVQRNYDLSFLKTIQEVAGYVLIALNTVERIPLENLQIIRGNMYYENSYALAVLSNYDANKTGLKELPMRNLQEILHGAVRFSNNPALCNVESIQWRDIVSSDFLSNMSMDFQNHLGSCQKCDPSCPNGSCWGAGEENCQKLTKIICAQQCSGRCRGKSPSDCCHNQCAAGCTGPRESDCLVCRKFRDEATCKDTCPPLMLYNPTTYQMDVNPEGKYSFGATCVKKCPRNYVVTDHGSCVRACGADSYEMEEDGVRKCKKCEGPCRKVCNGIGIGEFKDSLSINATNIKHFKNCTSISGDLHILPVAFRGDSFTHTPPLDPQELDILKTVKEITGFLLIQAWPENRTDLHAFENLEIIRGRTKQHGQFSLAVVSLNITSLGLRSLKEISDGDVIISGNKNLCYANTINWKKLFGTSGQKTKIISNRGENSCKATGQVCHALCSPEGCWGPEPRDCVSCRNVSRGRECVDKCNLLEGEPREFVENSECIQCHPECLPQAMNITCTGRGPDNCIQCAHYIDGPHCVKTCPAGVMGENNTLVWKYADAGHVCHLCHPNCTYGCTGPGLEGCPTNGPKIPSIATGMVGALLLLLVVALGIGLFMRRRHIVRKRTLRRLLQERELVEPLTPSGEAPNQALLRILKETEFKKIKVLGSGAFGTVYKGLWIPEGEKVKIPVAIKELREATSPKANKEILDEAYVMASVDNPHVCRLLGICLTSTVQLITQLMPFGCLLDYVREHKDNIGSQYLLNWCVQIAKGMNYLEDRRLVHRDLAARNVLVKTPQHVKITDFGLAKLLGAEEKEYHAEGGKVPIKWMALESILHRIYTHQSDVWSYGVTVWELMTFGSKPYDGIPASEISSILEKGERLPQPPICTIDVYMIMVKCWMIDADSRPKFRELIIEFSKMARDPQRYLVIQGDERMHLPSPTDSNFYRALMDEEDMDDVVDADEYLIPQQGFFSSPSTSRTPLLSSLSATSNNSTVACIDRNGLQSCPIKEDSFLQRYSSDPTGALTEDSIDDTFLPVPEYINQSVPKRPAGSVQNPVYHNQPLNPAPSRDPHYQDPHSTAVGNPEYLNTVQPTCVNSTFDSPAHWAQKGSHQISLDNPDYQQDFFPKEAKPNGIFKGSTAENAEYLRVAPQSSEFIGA

What is called IC50 is the concentration that gives 50% inhibition. Regarding `N.N.[Cl][Pt][Cl]` [Cisplatin, reference compound], the 50% inhibitory concentration (IC50) in assay [1] (MTT, 24 h treatment) was found to be 3.21 ± 0.45 µM; in assay [2] (MTT, 24 h treatment) it was 12.2 ± 3.41 µM; in assay [3] (MTT, 24 h treatment) it was 15.1 ± 1.35 µM.
Take `O=C(CSc1nnc(-c2ccccc2)o1)Nc1ccc(C(=O)C=Cc2ccc(Cl)cc2)cc1` [Compound 8b, N-(4-(3-(4-Chlorophenyl)acryloyl)phenyl)-2-((5-phenyl-1,3,4-oxadiazol-2-yl)thio)acetamide]: the IC50 in assay [1] (Homo sapiens, K562, 24 h) stood at 75.4 ± 4.61 µM; in assay [2] (Homo sapiens, KG-1a, 24 h), 82.2 ± 4.56 µM; in assay [3] (Homo sapiens, Jurkat, 24 h), 78.7 ± 2.13 µM; in assay [4] it was 35.1 ± 1.36 µM; in assay [5] it was 44.1 ± 3.5 µM. The activity at 10 µM in assay [6] fell in the range of 30 to 75%. In addition, in assay [7], the “inhibition of STAT3 activation” value is “moderate activities”.
With `COc1ccc(C=CC(=O)c2ccc(NC(=O)CSc3nnc(-c4ccccc4)o3)cc2)cc1OC` [Compound 8c, N-(4-(3-(3,4-Dimethoxyphenyl)acryloyl)phenyl)-2-((5-phenyl-1,3,4-oxadiazol-2-yl)thio)acetamide], the IC50 in assay [1] (Homo sapiens, K562, 24 h) worked out at 69.5 ± 5.15 µM; in assay [2] (Homo sapiens, KG-1a, 24 h) it was 95.2 ± 3.88 µM; in assay [3] (Homo sapiens, Jurkat, 24 h), 75.2 ± 1.25 µM; in assay [4], 64.3 ± 3.56 µM; in assay [5], 57.3 ± 2.4 µM. Moreover, in assay [6], the activity at 10 µM lay in the range of 82 to 98%.
Turning to `COc1cc(C=CC(=O)c2ccc(NC(=O)CSc3nnc(-c4ccccc4)o3)cc2)cc(OC)c1OC` [Compound 8d, N-(4-(3-(3.4.5-Trimethoxyphenyl)acryloyl)phenyl)-2-((5-phenyl-1,3,4-oxadiazol-2-yl)thio)acetamide], the IC50 came to 22.8 ± 1.32 µM in assay [1] (MTT, 24 h treatment); 31.3 ± 1.05 µM in assay [2] (MTT, 24 h treatment); 28.3 ± 0.62 µM in assay [3] (MTT, 24 h treatment); 11.2 ± 1.25 µM in assay [4] (setting [9]); 13.4 ± 1.6 µM in assay [5] (setting [10]).
For `O=C(CSc1nnc(-c2ccc(Cl)cc2)o1)Nc1ccc(C(=O)C=Cc2ccc(Cl)cc2)cc1` [Compound 8f, 2-((5-(4-Chlorophenyl)-1,3,4-oxadiazol-2-yl)thio)-N-(4-(3-(4-chloro-phenyl)acryloyl)phenyl)acetamide], the IC50 in assay [1] (Homo sapiens, K562, 24 h) turned out to be 82.3 ± 3.08 µM; in assay [2] (Homo sapiens, KG-1a, 24 h), 91.5 ± 4.15 µM; in assay [3] (Homo sapiens, Jurkat, 24 h) it was 88.6 ± 1.35 µM; in assay [4], 64.7 ± 3.65 µM; in assay [5] it was 50.3 ± 3.5 µM. Moreover, in assay [6], the activity at 10 µM is 82 to 98%.
In the case of `COc1ccc(C=CC(=O)c2ccc(NC(=O)CSc3nnc(-c4ccc(Cl)cc4)o3)cc2)cc1` [Compound 8g, 2-(5-(4-Chlorophenyl)-1,3,4-oxadiazol-2-ylthio)-N-(4-(3-(4-methoxy-phenyl)acryloyl)phenyl)acetamide], the IC50 is 13.1 ± 1.65 µM in assay [1] (Homo sapiens, K562, 24 h); 55.6 ± 1.34 µM in assay [2] (Homo sapiens, KG-1a, 24 h); 41.2 ± 0.91 µM in assay [3] (Homo sapiens, Jurkat, 24 h); 12.7 ± 1.25 µM in assay [4]; 22.1 ± 2.15 µM in assay [5].
For `COc1ccc(C=CC(=O)c2ccc(NC(=O)CSc3nnc(-c4ccc(Cl)cc4)o3)cc2)cc1OC` [Compound 8h, 2-(5-(4-Chlorophenyl)-1,3,4-oxadiazol-2-ylthio)-N-(4-(3-(3,4-dimethoxy-phenyl)acryloyl)phenyl)acetamide], the IC50 in assay [1] (Homo sapiens, K562, 24 h) was found to be 72.1 ± 3.32 µM; in assay [2] (Homo sapiens, KG-1a, 24 h) it was 84.6 ± 5.21 µM; in assay [3] (Homo sapiens, Jurkat, 24 h) it was 78.1 ± 2.1 µM; in assay [4], 30.2 ± 2.35 µM; in assay [5], 41.4 ± 4.5 µM.
On the same counts, the results for `COc1cc(C=CC(=O)c2ccc(NC(=O)CSc3nnc(-c4ccc(Cl)cc4)o3)cc2)cc(OC)c1OC` [Compound 8i, 2-(5-(4-Chlorophenyl)-1,3,4-oxadiazol-2-ylthio)-N-(4-(3-(3,4,5-trimethoxyphenyl)acryloyl)phenyl)acetamide] are 55.3 ± 4.89 µM, 79 ± 3.02 µM, 62.6 ± 1.37 µM, 29.3 ± 3.65 µM and 43.7 ± 3.5 µM.
For orientation: inhibition means the drop in the measured response relative to a control, in per cent. Take `COc1ccc(-c2nnc(SCC(=O)Nc3ccc(C(=O)C=Cc4ccccc4)cc3)o2)cc1` [Compound 8j, 2-(5-(4-Methoxyphenyl)-1,3,4-oxadiazol-2-ylthio)-N-(4-(3-phenylacryloyl)phenyl)acetamide]: the inhibition at 10 µM in assay [8] was in the range of 31.3 to 144%. Also, the IC50 worked out at 22.6 ± 2.34 µM in assay [1] (Homo sapiens, K562, 24 h); 25.2 ± 0.48 µM in assay [2] (Homo sapiens, KG-1a, 24 h); 31.1 ± 0.46 µM in assay [3] (Homo sapiens, Jurkat, 24 h); 11.5 ± 1.24 µM in assay [4]; 25.3 ± 1.56 µM in assay [5].
For the compound `COc1ccc(-c2nnc(SCC(=O)Nc3ccc(C(=O)C=Cc4ccc(Cl)cc4)cc3)o2)cc1` [Compound 8k, 2-(5-(4-Methoxyphenyl)-1,3,4-oxadiazol-2-ylthio)-N-(4-(3-(4-chloro-phenyl)acryloyl)phenyl)acetamide], the IC50 in assay [1] (Homo sapiens, K562, 24 h) came to 58.4 ± 3.75 µM; in assay [2] (Homo sapiens, KG-1a, 24 h), 71.1 ± 1.22 µM; in assay [3] (Homo sapiens, Jurkat, 24 h), 62.7 ± 2.71 µM; in assay [4], 18.3 ± 2.35 µM; in assay [5] it was 33.6 ± 2.35 µM.
On the same counts, the results for `COc1ccc(/C=C/C(=O)c2ccc(NC(=O)CSc3nnc(-c4ccc(OC)cc4)o3)cc2)cc1` [Compound 8l, 2-(5-(4-Methoxyphenyl)-1,3,4-oxadiazol-2-ylthio)-N-(4-((E)-3-(4-methoxyphenyl)acryloyl)phenyl)acetamide] are 35.2 ± 2.05 µM, 38.3 ± 2.45 µM, 33.3 ± 1.22 µM, 12.3 ± 1.35 µM and 25 ± 3.46 µM.
As to `COc1ccc(-c2nnc(SCC(=O)Nc3ccc(C(=O)C=Cc4ccc(OC)c(OC)c4)cc3)o2)cc1` [Compound 8m], the IC50 in assay [1] (MTT, 24 h treatment) is 23.1 ± 0.28 µM; in assay [2] (MTT, 24 h treatment) it was 31.5 ± 0.42 µM; in assay [3] (MTT, 24 h treatment) it was 28.4 ± 0.85 µM; in assay [4] (setting [9]) it was 10.2 ± 0.36 µM; in assay [5] (setting [10]), 12.5 ± 0.3 µM.
Take `COc1ccc(-c2nnc(SCC(=O)Nc3ccc(C(=O)C=Cc4ccccc4)cc3)o2)cc1OC` [Compound 8o, N-(4-Cinnamoylphenyl)-2-((5-(3,4-dimethoxyphenyl)-1,3,4-oxadiazol-2-yl)thio)acetamide]: the IC50 was determined as 58.4 ± 5.45 µM in assay [1] (Homo sapiens, K562, 24 h); 65.6 ± 2.31 µM in assay [2] (Homo sapiens, KG-1a, 24 h); 94.1 ± 5.31 µM in assay [3] (Homo sapiens, Jurkat, 24 h); 71.1 ± 3.25 µM in assay [4]; 51.2 ± 5.6 µM in assay [5]. Moreover, the activity at 10 µM in assay [6] is 82 to 98%.
With `COc1ccc(C=CC(=O)c2ccc(NC(=O)CSc3nnc(-c4ccc(OC)c(OC)c4)o3)cc2)cc1` [Compound 8q, 2-((5-(3,4-Dimethoxyphenyl)-1,3,4-oxadiazol-2-yl)thio)-N-(4-(3-(4-methoxyphenyl)acryloyl)phenyl)acetamide], the IC50 amounted to 40.2 ± 2.82 µM in assay [1] (Homo sapiens, K562, 24 h); 45.3 ± 2.31 µM in assay [2] (Homo sapiens, KG-1a, 24 h); 31.9 ± 1.3 µM in assay [3] (Homo sapiens, Jurkat, 24 h); 11.4 ± 1.54 µM in assay [4]; 29.5 ± 1.23 µM in assay [5]. Further, in assay [6], the activity at 10 µM was in the range of 30 to 75%. In addition, in assay [7], the “inhibition of STAT3 activation” value was “moderate activities”.
As to `COc1ccc(C=CC(=O)c2ccc(NC(=O)CSc3nnc(-c4ccc(OC)c(OC)c4)o3)cc2)cc1OC` [Compound 8r, 2-((5-(3,4-Dimethoxyphenyl)-1,3,4-oxadiazol-2-yl)thio)-N-(4-(3-(3,4-di-methoxyphenyl)acryloyl)phenyl)acetamide], the IC50 is more than 100 µM in assay [1] (Homo sapiens, K562, 24 h); 93.1 ± 1.14 µM in assay [2] (Homo sapiens, KG-1a, 24 h); more than 100 µM in assay [3] (Homo sapiens, Jurkat, 24 h); 63.3 ± 2.36 µM in assay [4]; 76.2 ± 3.65 µM in assay [5]. Moreover, the activity at 10 µM in assay [6] was 82 to 98%.
Take `COc1cc(-c2nnc(SCC(=O)Nc3ccc(C(=O)C=Cc4ccccc4)cc3)o2)cc(OC)c1OC` [Compound 8t, N-(4-Cinnamoylphenyl)-2-((5-(3,4,5-trimethoxyphenyl)-1,3,4-oxadiazol-2-yl)thio)acetamide]: the 50% inhibitory concentration (IC50) in assay [1] (Homo sapiens, K562, 24 h) is 73.2 ± 3.72 µM; in assay [2] (Homo sapiens, KG-1a, 24 h), 84.6 ± 1.28 µM; in assay [3] (Homo sapiens, Jurkat, 24 h) it was 76.4 ± 1.31 µM; in assay [4], 22.3 ± 2.35 µM; in assay [5], 40.2 ± 1.34 µM. In assay [6], the activity at 10 µM was in the range of 30 to 75%.
Turning to `COc1cc(-c2nnc(SCC(=O)Nc3ccc(C(=O)C=Cc4ccc(Cl)cc4)cc3)o2)cc(OC)c1OC` [Compound 8u, N-(4-(3-(4-Chlorophenyl)acryloyl)phenyl)-2-((5-(3,4,5-trimethoxy-phenyl)-1,3,4-oxadiazol-2-yl)thio)acetamide], the IC50 in assay [1] (Homo sapiens, K562, 24 h) is 84.2 ± 4.36 µM; in assay [2] (Homo sapiens, KG-1a, 24 h), 95.7 ± 2.48 µM; in assay [3] (Homo sapiens, Jurkat, 24 h), more than 100 µM; in assay [4], 55.4 ± 4.35 µM; in assay [5], 53.1 ± 5.6 µM. The activity at 10 µM in assay [6] was in the range of 82 to 98%.
As for `COc1ccc(C=CC(=O)c2ccc(NC(=O)CSc3nnc(-c4cc(OC)c(OC)c(OC)c4)o3)cc2)cc1OC` [Compound 8w, N-(4-(3-(3,4-Dimethoxyphenyl)acryloyl)phenyl)-2-((5-(3,4,5-trimethoxyphenyl)-1,3,4-oxadiazol-2-yl)thio)acetamide], the IC50 in assay [1] (Homo sapiens, K562, 24 h) was 90.3 ± 2.91 µM; in assay [2] (Homo sapiens, KG-1a, 24 h) it was more than 100 µM; in assay [3] (Homo sapiens, Jurkat, 24 h) it was more than 100 µM; in assay [4], 48.3 ± 2.36 µM; in assay [5], 60.3 ± 2.5 µM. Also, the activity at 10 µM in assay [6] is 82 to 98%.
